From ChEMBL document CHEMBL1153564 (Antimicrob Agents Chemother, 2008)
Converted amounts (≈) assume the structure as drawn. The source made the active and inactive calls. The calls are words filed in the database; no cut-off is given here. Starred links: 1 amine or outer side, 2 acyl side, 3 side chain; linkers in the order of their positions; H or OH if unused. Positions of bridges follow the written chain, without caps; N, C: chain ends. Non-standard residues stand in square brackets, D forms with d. Residues, ends and D or L forms follow the SMILES beside them. *: point of attachment. pTerphenylCO(4''-OnC5H11) = CCCCCOc1ccc(-c2ccc(-c3ccc(C(=O)*)cc3)cc2)cc1; Orn(4R-OH,5R-OH) = O=C([C@H](C[C@@H](O)[C@@H](O)N[*:3])N[*:1])[*:2]; hTyr(3S-OH,4S-OH) = N[C@H](C(=O)O)[C@H](O)[C@@H](O)c1ccc(O)cc1; Pro(3S-OH,4S-Me) = C[C@H]1CN[C@H](C(=O)O)[C@H]1O; Hyp = O=C(O)[C@@H]1C[C@@H](O)CN1

Tests used:
Mus musculus = test: Cmax in serum of neutropenic ICR/Swiss mouse candidiasis model at 80 mg/kg, ip up to 4 hrs by reverse-phase high-pressure liquid chromatography; assay type: ADME, organism-based; parameters: dose 80 mg/kg, route intraperitoneal; conditions: in vivo
Procedure, shortened: (§1)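 Infected neutropenic ICR/Swiss mice given single ip doses (5, 20 or 80 mg/kg; 0.2 ml); serum from three isoflurane-anaesthetised mice at 1, 4, 8, 12, 24 and 48 h, stored at −80°C, assayed by reverse-phase HPLC with fluorescence detection, loratadine internal standard, linear 10–50,000 ng/ml. Noncompartmental analysis; half-life by nonlinear least squares.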

Candida albicans [1] = test: Antifungal activity against Candida albicans K-1 infected in neutropenic ICR/Swiss mouse candidiasis model assessed as dose required for 1-log10 reduction in […] per kidney administered intraperitoneally every 16 hrs up to 4 days measured per 96 hrs; assay type: functional
Procedure, shortened: (§2)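 Neutropenic mice were infected iv with C. albicans K-1 2 h before therapy. Total doses of 1.25, 5, 20, 80 and 320 mg/kg/96 h were split into 1, 2, 4 or 6 ip doses (q96h, q48h, q24h, q16h), three mice per regimen. Effect is the log10 CFU/kidney relative to untreated controls at 96 h. Static and 1-log doses were taken from a Hill model fit.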

Nakaseomyces glabratus [2] = test: Antifungal activity against Candida glabrata 32930 infected in neutropenic ICR/Swiss mouse candidiasis model assessed as dose required for 1-log10 reduction in […] per kidney administered intraperitoneally every 24 hrs up to 4 days measured per 24 hrs; assay type: functional
Procedure, shortened: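 Neutropenic mice (cyclophosphamide sc on days −4, −1 and +2) were infected iv 2 h before therapy. Five total doses from 0.078 to 20 mg/kg/24 h were given ip q24h for 4 days, three mice per regimen. Kidney CFU were measured at the end of therapy. Static and 1-log-kill doses were derived from a Hill sigmoid dose-effect fit.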

Nakaseomyces glabratus [3] = test: Antifungal activity against Candida glabrata 513 assessed as partial growth inhibition after 24 hrs by CLSI end point method; assay type: functional; conditions: Nakaseomyces glabratus, 513, 24 h
Procedure, shortened: (§3)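 Two end points were read against the drug-free control well: partial growth inhibition (the CLSI end point) and complete inhibition. Run in duplicate on four separate occasions; the value is the mean. Drug stock was made in DMSO and diluted in 0.9% NaCl.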

[4] = Elimination half life in serum of neutropenic ICR/Swiss mouse candidiasis model at 5 mg/kg, ip by reverse-phase high-pressure liquid chromatography; assay type: ADME, organism-based; parameters: dose 5 mg/kg, route intraperitoneal; conditions: read-out: beta t1/2 (converted); procedure, shortened: as §1
Nakaseomyces glabratus [5] = test: Antifungal activity against Candida glabrata 5376 infected in neutropenic ICR/Swiss mouse candidiasis model assessed as dose required for 1-log10 reduction in […] per kidney administered intraperitoneally every 48 hrs up to 4 days measured per 96 hrs; assay type: functional
Procedure, shortened: (§4)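 Neutropenic ICR/Swiss mice infected i.v. with the strain; therapy began 2 h later. Total doses of 1.25–320 mg/kg/96 h were given i.p. as 1, 2, 4 or 6 doses (q96h, q48h, q24h, q16h), three mice per regimen. Kidney CFU were counted after 4 days. Effect is the change from untreated controls at the end of therapy.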

Nakaseomyces glabratus [6] = test: Antifungal activity against Candida glabrata 34341 infected in neutropenic ICR/Swiss mouse candidiasis model assessed as dose required to maintain […] of 1.83 +/- 0.54 log10CFU per kidney administered intraperitoneally every 24 hrs up to 4 days measured per 24 hrs; assay type: functional
Candida albicans [7] = test: Antifungal activity against Candida albicans K-1 infected in neutropenic ICR/Swiss mouse candidiasis model assessed as […] burden per kidney administered intraperitoneally every 24 hrs up to 4 days measured per 96 hrs; assay type: functional; conditions: K-1, Kidney, ip; procedure, shortened: as §2
Nakaseomyces glabratus [8] = test: Antifungal activity against Candida glabrata 34341 assessed as partial growth inhibition after 24 hrs by CLSI end point method; assay type: functional; conditions: Nakaseomyces glabratus, 34341, 24 h; procedure, shortened: as §3
Nakaseomyces glabratus [9] = test: Antifungal activity against Candida glabrata 5376 infected in neutropenic ICR/Swiss mouse candidiasis model assessed as […] burden per kidney administered intraperitoneally every 24 hrs up to 4 days measured per 96 hrs; assay type: functional; conditions: Nakaseomyces glabratus, 5376, Kidney, ip; procedure, shortened: as §4
Nakaseomyces glabratus [10] = test: Antifungal activity against Candida glabrata 5376 infected in neutropenic ICR/Swiss mouse candidiasis model assessed as reduction of […] in kidney at 1.25 mg/kg, ip administered 2 hrs postinfection as single dose measured after 96 hrs post dosing by time-kill assay; assay type: functional, organism-based; parameters: dose 1.25 mg/kg
Procedure, shortened: (§5)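 Neutropenic mice given a single ip dose (1.25, 5 or 20 mg/kg) 2 h after tail-vein infection. Kidneys from 3 mice per time point collected nine times over 96 h. Homogenates serially diluted 1:10 and plated on SDA, 24 h at 35°C. Detection limit 100 CFU/ml.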

Serum = test: Fraction unbound in Candida albicans K-1 infected neutropenic ICR/Swiss mouse serum at 20 mg/kg, ip administered 2 hrs postinfection as single dose measured after 12 hrs; assay type: ADME, organism-based; parameters: dose 20 mg/kg, route intraperitoneal; conditions: in vivo
Candida albicans [11] = test: Antifungal activity against Candida albicans K-1 infected in neutropenic ICR/Swiss mouse candidiasis model assessed as […] burden per kidney administered intraperitoneally every 48 hrs up to 4 days measured per 96 hrs; assay type: functional; conditions: K-1, Kidney, ip; procedure, shortened: as §2
Nakaseomyces glabratus [12] = test: Antifungal activity against Candida glabrata 33616 infected in neutropenic ICR/Swiss mouse candidiasis model assessed as fungal count per kidney administered 2 hrs postinfection measured up to 48 hrs; assay type: functional
Procedure, shortened: (§6)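 Female ICR/Swiss mice (23–27 g) made neutropenic with cyclophosphamide s.c. (150 mg/kg day −4, 100 mg/kg day −1, 100 mg/kg day +2). Infected by tail vein with 0.1 ml inoculum (~6.1 log10 CFU/ml). Kidneys of untreated mice were homogenised and plated on SDA for 24 h at 35°C. Growth over 48 h is given as log10 CFU/kidney.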

[13] = Elimination half life in serum of neutropenic ICR/Swiss mouse candidiasis model at 20 mg/kg, ip by reverse-phase high-pressure liquid chromatography; assay type: ADME, organism-based; parameters: dose 20 mg/kg, route intraperitoneal; conditions: read-out: beta t1/2 (converted); procedure, shortened: as §1
Nakaseomyces glabratus [14] = test: Antifungal activity against Candida glabrata 33616 assessed as complete growth inhibition after 24 hrs by CLSI end point method; assay type: functional; conditions: Nakaseomyces glabratus, 33616, 24 h; procedure, shortened: as §3
Nakaseomyces glabratus [15] = test: Antifungal activity against Candida glabrata 32930 assessed as complete growth inhibition after 24 hrs by CLSI end point method; assay type: functional; conditions: Nakaseomyces glabratus, 32930, 24 h
Procedure, shortened: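 CLSI M27-A2 broth dilution. Two end points read against the drug-free control well: partial inhibition (CLSI end point) and complete inhibition. Run in duplicate on four separate occasions; value is the mean. Drug stock in DMSO, diluted in 0.9% NaCl.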

Nakaseomyces glabratus [16] = test: Antifungal activity against Candida glabrata 5376 infected in neutropenic ICR/Swiss mouse candidiasis model assessed as fungal count per kidney administered 2 hrs postinfection measured up to 48 hrs; assay type: functional; procedure, shortened: as §6
Nakaseomyces glabratus [17] = test: Antifungal activity against Candida glabrata 5376 infected in neutropenic ICR/Swiss mouse candidiasis model assessed as dose required to maintain […] burden of 1.83 +/- 0.54 log10CFU per kidney administered intraperitoneally every 24 hrs up to 4 days measured per 24 hrs; assay type: functional
Nakaseomyces glabratus [18] = test: Antifungal activity against Candida glabrata 35315 infected in neutropenic ICR/Swiss mouse candidiasis model assessed as dose required to maintain […] burden of 1.83 +/- 0.54 log10CFU per kidney administered intraperitoneally every 24 hrs up to 4 days measured per 24 hrs; assay type: functional
Nakaseomyces glabratus [19] = test: Antifungal activity against Candida glabrata 5376 infected in neutropenic ICR/Swiss mouse candidiasis model assessed as reduction of […] in kidney at 1.25 mg/kg, ip administered 2 hrs postinfection as single dose measured within 1 to 4 hrs post dosing by time-kill assay; assay type: functional, organism-based; parameters: dose 1.25 mg/kg; procedure, shortened: as §5
[20] = Cmax in human at 100 mg/day; assay type: ADME, organism-based; parameters: dose 100 mg/day; conditions: in vivo

For `CCCCCOc1ccc(-c2ccc(-c3ccc(C(=O)N[C@H]4C[C@@H](O)[C@@H](O)NC(=O)[C@@H]5[C@@H](O)[C@@H](C)CN5C(=O)[C@H]([C@@H](C)O)NC(=O)[C@H]([C@H](O)[C@@H](O)c5ccc(O)cc5)NC(=O)[C@@H]5C[C@@H](O)CN5C(=O)[C@H]([C@@H](C)O)NC4=O)cc3)cc2)cc1` [ANIDULAFUNGIN] ({pTerphenylCO(4''-OnC5H11)}-[Orn(4R-OH,5R-OH)]T[Hyp][hTyr(3S-OH,4S-OH)]T[Pro(3S-OH,4S-Me)]; lactam 1-C), the Cmax (Mus musculus) was 60000 ng/mL, the Activity (Candida albicans [1]) was 38.3 mg/kg and the Activity (Nakaseomyces glabratus [2]) was 3.31 mg/kg. For the same compound, the MIC (Nakaseomyces glabratus [3]) was 0.06 µg/mL (≈ 0.0526 µM), the half-life [4] was 14.8 h and the Activity (Nakaseomyces glabratus [5]) was 27.4 mg/kg. The Activity (Nakaseomyces glabratus [6]) was 6.9 mg/kg, the ED50 (Candida albicans [7]) was 3.5 mg/kg and the MIC (Nakaseomyces glabratus [8]) was 0.12 µg/mL (≈ 0.105 µM). For the same compound, the ED50 (Nakaseomyces glabratus [9]) was 15.9 mg/kg, the Activity (Nakaseomyces glabratus [10]) was “Active” and the Fu (Serum) was 1%. For the same compound, the ED50 (Candida albicans [11]) was 3.14 mg/kg, the log10cfu (Nakaseomyces glabratus [12]) was 1.81 and the half-life [13] was 14.7 h. For the same compound, the MIC (Nakaseomyces glabratus [14]) was 2 µg/mL (≈ 1.75 µM), the MIC (Nakaseomyces glabratus [15]) was 0.12 µg/mL (≈ 0.105 µM) and the log10cfu (Nakaseomyces glabratus [16]) was 2.1. For the same compound, the Activity (Nakaseomyces glabratus [17]) was 6.8 mg/kg, the Activity (Nakaseomyces glabratus [18]) was 6.4 mg/kg and the Activity (Nakaseomyces glabratus [19]) was “Active”. The Cmax [20] was 11000 ng/mL.
